21 compounds from PubChem BioAssay can be followed below.

Calls of active or inactive are those of the source. Cut-off read from the data, not from the text of the source, unless noted: active = inhibition above about 30%; inactive = the rest.

A short description of assay [1]: HUVEC growth inhibition – cell-based, human, primary screen (AID 575;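 active = viability at or below 30% in both replicate assays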;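 note: 100% = median of untreated cell wells with 0.1% DMSO on each plate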). The following applies: HUVEC proliferation, CellTiter-Glo luminescence, 72 h; at 10 µM; stronger effect = lower value. An outline of the steps:
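Test system: primary human umbilical vein endothelial cells; medium: endothelial basal medium with 2% FBS plus growth supplements; dosing: 10 µM compound only; times: 72 h treatment at 37 °C; signal: CTG luminescence; read-out: % viability relative to median vehicle-well signal on each plate; control set: vehicle and MePR control wells; plate: 384-well, collagen-coated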
Background: ATP-based viability assays read luminescence as a measure of living cells.

A short description of assay [2]: H69AR cell proliferation blockers – human, duplicate replicates, primary screen (AID 580;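 active = viability at or under a set limit in both replicates, limit being median viability minus 3 SD, cut at about 48% in these data, passing the limit was not always enough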;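 note: 100% = mean luminescence of untreated wells and 0% = no signal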). The note with it: H69AR lung tumor cells viability, ATP luminescence, 72 h; at 10 µM; stronger effect = lower value.
The nature of assay [3]: MRP1 drug-resistance reversers in H69AR cells – cell-based, doxorubicin co-treatment, pilot screen (AID 601;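 active = viability loss from added drug above about 55%, and viability with drug at most 40%, in both replicates, limit read from the data, passing the limit was not always enough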). The following applies: CellTiter-Glo, 72 h, at 10 µM; for differential viability (reversal): stronger effect = higher value.
Assay [4] in a line: yeast transport mutant growth inhibition pilot in 384-well plates, post-Golgi transport modulator project (AID 636; in the data active = inhibition above about 31%). The note with it: absorbance 615 nm, about 18 h, stronger effect = higher value.
Assay [5] is described as follows: growth suppression of yeast trafficking mutant, preliminary HTS, modulators of trafficking downstream of Golgi apparatus project, 1536-format plate, OD 615 nm (AID 637). The note with it: yeast transport mutant growth, absorbance 615 nm, 18 h; stronger effect = higher value.
Where [6] appears, read: H69AR cells + 2 uM doxorubicin, measured here: viability with 2 uM doxorubicin, stronger effect = lower value.
Setting [7] is: H69AR cells, compound alone cytotoxicity.

Broadly, the viability is a read-out of living cells in per cent, often relative to untreated cells. Broadly, the inhibition is the relative decrease from the control value, in per cent. As for `CCOc1ccc(CNc2ccc3c(c2)ncn3C)cc1`, the viability is 106% (inactive) in assay [1], 93.2% (inactive) in assay [2], 89.5% in assay [3] (setting [6]) and 93.2% in assay [3] (setting [7]). For the same compound, in assay [3] (H69AR cells + 2 uM doxorubicin), the differential viability (reversal) is 3.64% (inactive). For the same compound, the inhibition is -3.73% (inactive) in assay [4] and -6.83% (inactive) in assay [5].

For `CN(Cc1cnn(C)c1)C(=O)c1cc2ccccc2oc1=O`, the viability in assay [1] is 114% (inactive); in assay [2] it was 103% (inactive); in assay [3] (setting [6]) it was 89.9%; in assay [3] (setting [7]), 103%. Also, in assay [3] (H69AR cells + 2 uM doxorubicin), the differential viability (reversal) is 13.3% (inactive). Also, the inhibition was -5.66% (inactive) in assay [4] and 2.06% (inactive) in assay [5].

In the case of `O=C(O)C1CC=CCC1C(=O)Nc1cccc(C(=O)N2CCCCC2)c1` (configuration not stated), the viability in assay [1] is 107% (inactive); in assay [2], 91.9% (inactive); in assay [3] (setting [6]), 84.2%; in assay [3] (setting [7]), 91.9%. In assay [3] (H69AR cells + 2 uM doxorubicin), the differential viability (reversal) is 7.67% (inactive). Besides, the inhibition in assay [4] is -5.2% (inactive); in assay [5], 9.21% (inactive).

As for `COc1cccc(-c2nc(-c3ccc(NC(=O)Cc4ccccc4OC)cc3)no2)c1`, the viability is 85.3% (inactive) in assay [1], 90.6% (inactive) in assay [2], 77.8% in assay [3] (setting [6]) and 90.6% in assay [3] (setting [7]). Further, the differential viability (reversal) in assay [3] (H69AR cells + 2 uM doxorubicin) is 12.8% (inactive). The inhibition is 9.09% (inactive) in assay [4] and -0.95% (inactive) in assay [5].

Regarding `CCSc1nc(-c2ccc(OC)cc2)ccc1C#N`, the viability in assay [1] was 65.8% (inactive); in assay [2], 66.5% (inactive); in assay [3] (setting [6]) it was 86.3%; in assay [3] (setting [7]), 66.5%. Also, in assay [3] (H69AR cells + 2 uM doxorubicin), the differential viability (reversal) is -19.8% (inactive). Moreover, the inhibition in assay [4] is -1.69% (inactive); in assay [5], -1.27% (inactive).

As to `Cc1ccccc1NC(=O)C1CCC(C)(C(=O)O)C1(C)C` (configuration not stated), the viability was 92.7% (inactive) in assay [1], 99.8% (inactive) in assay [2], 98.8% in assay [3] (setting [6]) and 99.8% in assay [3] (setting [7]). Besides, the differential viability (reversal) in assay [3] (H69AR cells + 2 uM doxorubicin) is 0.94% (inactive). The inhibition in assay [4] is -0.78% (inactive); in assay [5] it was -7.3% (inactive).

Regarding `O=C(CCN1CCN(CCO)CC1)Nc1ccc(OCc2ccccc2)cc1`, the viability in assay [1] was 76.5% (inactive); in assay [2], 88.9% (inactive); in assay [3] (setting [6]), 82.9%; in assay [3] (setting [7]), 88.9%. Also, the differential viability (reversal) in assay [3] (H69AR cells + 2 uM doxorubicin) is 6.03% (inactive). Moreover, the inhibition in assay [4] was -2.6% (inactive); in assay [5] it was -6.67% (inactive).

Take `COc1ccccc1C(=O)NCCNC(=O)c1ccco1`: the viability is 112% (inactive) in assay [1], 91.6% (inactive) in assay [2], 96.5% in assay [3] (setting [6]) and 91.6% in assay [3] (setting [7]). Besides, in assay [3] (H69AR cells + 2 uM doxorubicin), the differential viability (reversal) is -4.88% (inactive). Besides, the inhibition is -4.53% (inactive) in assay [4] and 0.48% (inactive) in assay [5].

For `c1ccc2c3nnc4n(c-3nc2c1)CCCS4`, the viability was 94% (inactive) in assay [1], 104% (inactive) in assay [2], 92.7% in assay [3] (setting [6]) and 104% in assay [3] (setting [7]). Moreover, the differential viability (reversal) in assay [3] (H69AR cells + 2 uM doxorubicin) was 11.4% (inactive). Besides, the inhibition in assay [4] is -1.32% (inactive); in assay [5], 4.6% (inactive).

`CCOC(=O)N1CCN(C(=O)Nc2ccc3oc(C)nc3c2)CC1`: the viability in assay [1] was 98.2% (inactive); in assay [2], 93.2% (inactive); in assay [3] (setting [6]) it was 94.1%; in assay [3] (setting [7]), 93.2%. In addition, the differential viability (reversal) in assay [3] (H69AR cells + 2 uM doxorubicin) is -0.96% (inactive). Also, the values for the inhibition in assay [4] and in assay [5] were -2.63% (inactive) and 0% (inactive), respectively.

Regarding `O=S(=O)(c1ccc2c(c1)OCCO2)N(Cc1ccc(F)cc1)Cc1nnc(-c2cccs2)o1`, the viability was 81% (inactive) in assay [1], 92.1% (inactive) in assay [2], 83.4% in assay [3] (setting [6]) and 92.1% in assay [3] (setting [7]). The differential viability (reversal) in assay [3] (H69AR cells + 2 uM doxorubicin) is 8.63% (inactive). In addition, the results for the inhibition in assay [4] and in assay [5] were -3.38% (inactive) and 0.79% (inactive), respectively.

As for `c1ccc(OCCOc2ncnc3sccc23)cc1`, the viability in assay [1] is 100% (inactive); in assay [2], 98.7% (inactive); in assay [3] (setting [6]), 91.7%; in assay [3] (setting [7]), 98.7%. In addition, the differential viability (reversal) in assay [3] (H69AR cells + 2 uM doxorubicin) is 7% (inactive). Further, the inhibition in assay [4] is -0.26% (inactive); in assay [5] it was -1.75% (inactive).

For `Nc1nc(Nc2cccc3ccccc23)nc(C2CCCC2=O)n1` (configuration not stated), the viability in assay [1] is 89.7% (inactive); in assay [2] it was 18% (active); in assay [3] (setting [6]) it was 17.5%; in assay [3] (setting [7]), 18%. The differential viability (reversal) in assay [3] (H69AR cells + 2 uM doxorubicin) is 0.545% (inactive). Also, the inhibition is -4.46% (inactive) in assay [4] and 3.45% (inactive) in assay [5].

Regarding `Cc1ccc(OCc2nnc(SCC(=O)N3CCOCC3)n2C)cc1`, the viability in assay [1] was 102% (inactive); in assay [2], 106% (inactive); in assay [3] (setting [6]), 88.5%; in assay [3] (setting [7]), 106%. Moreover, the differential viability (reversal) in assay [3] (H69AR cells + 2 uM doxorubicin) is 17.4% (inactive). Further, the inhibition in assay [4] was -0.93% (inactive); in assay [5], -6.35% (inactive).

Consider `O=C(CSc1nc2ccc(Cl)cc2[nH]1)NCc1ccco1`, for which the viability in assay [1] was 74.2% (inactive); in assay [2], 65.4% (inactive); in assay [3] (setting [6]), 69.6%; in assay [3] (setting [7]) it was 65.4%. Besides, the differential viability (reversal) in assay [3] (H69AR cells + 2 uM doxorubicin) is -4.26% (inactive). In addition, the inhibition was 0.65% (inactive) in assay [4] and 13.3% (inactive) in assay [5].

For `Cc1nn(Cc2ccccc2)c(C)c1NC(=O)CCC(=O)O`, the viability in assay [1] was 110% (inactive); in assay [2], 89.4% (inactive); in assay [3] (setting [6]), 97.7%; in assay [3] (setting [7]) it was 89.4%. Moreover, in assay [3] (H69AR cells + 2 uM doxorubicin), the differential viability (reversal) was -8.23% (inactive). Besides, the inhibition is 3.42% (inactive) in assay [4] and -1.75% (inactive) in assay [5].

For `COC(=O)c1cc(Br)ccc1-c1ccc(/C=N/n2nnnc2N)o1`, the viability in assay [1] is 58.1% (inactive); in assay [2], 80.6% (inactive); in assay [3] (setting [6]), 66.7%; in assay [3] (setting [7]) it was 80.6%. Further, the differential viability (reversal) in assay [3] (H69AR cells + 2 uM doxorubicin) is 14% (inactive). For the same compound, the inhibition in assay [4] was -2.47% (inactive); in assay [5], 6.51% (inactive).

Take `C=CCSc1n[nH]c(-c2ccc(OC)cc2)n1`: the viability in assay [1] is 108% (inactive); in assay [2], 90.3% (inactive); in assay [3] (setting [6]), 87.9%; in assay [3] (setting [7]) it was 90.3%. In assay [3] (H69AR cells + 2 uM doxorubicin), the differential viability (reversal) was 2.41% (inactive). Moreover, the values for the inhibition in assay [4] and in assay [5] were -4.53% (inactive) and -2.06% (inactive), respectively.

For the compound `CN=C(Nc1ccc2c(c1)OCO2)SC1CC(=O)N(c2ccccc2)C1=O` (configuration not stated), the viability in assay [1] was 78.3% (inactive); in assay [2], 82.3% (inactive); in assay [3] (setting [6]), 82.3%; in assay [3] (setting [7]) it was 82.3%. In addition, the differential viability (reversal) in assay [3] (H69AR cells + 2 uM doxorubicin) is -0.04% (inactive). Further, the inhibition in assay [4] is -4.93% (inactive); in assay [5] it was -0.79% (inactive).

Regarding `O=C(CP(=O)(c1ccccc1)c1ccccc1)N1CCCCC1`, the viability is 111% (inactive) in assay [1], 106% (inactive) in assay [2], 86.9% in assay [3] (setting [6]) and 106% in assay [3] (setting [7]). In addition, the differential viability (reversal) in assay [3] (H69AR cells + 2 uM doxorubicin) is 19% (inactive). Also, the figures for the inhibition in assay [4] and in assay [5] were -3.51% (inactive) and 6.83% (inactive), respectively.

Turning to `CS(=O)(=O)N(CC(=O)NC1CC1)c1cccc(F)c1`, the viability in assay [1] is 86.5% (inactive); in assay [2], 90% (inactive); in assay [3] (setting [6]), 84.1%; in assay [3] (setting [7]) it was 90%. The differential viability (reversal) in assay [3] (H69AR cells + 2 uM doxorubicin) is 5.87% (inactive). In addition, the inhibition was -5.19% (inactive) in assay [4] and 0% (inactive) in assay [5].
